Data on eight molecules can be found in ChEMBL document CHEMBL1127349, “6,7,8,9-Tetrahydro-N,N-di-n-propyl-3H-benzindol-8-amines. Derivatives as potent and orally active serotonin 5-HT1A receptor agonists” (J Med Chem, 1994).

The target of experiment [1] is T1, 5-hydroxytryptamine receptor 1A (Rattus norvegicus, UniProt P19327).
T1 sequence (P19327 whole entry): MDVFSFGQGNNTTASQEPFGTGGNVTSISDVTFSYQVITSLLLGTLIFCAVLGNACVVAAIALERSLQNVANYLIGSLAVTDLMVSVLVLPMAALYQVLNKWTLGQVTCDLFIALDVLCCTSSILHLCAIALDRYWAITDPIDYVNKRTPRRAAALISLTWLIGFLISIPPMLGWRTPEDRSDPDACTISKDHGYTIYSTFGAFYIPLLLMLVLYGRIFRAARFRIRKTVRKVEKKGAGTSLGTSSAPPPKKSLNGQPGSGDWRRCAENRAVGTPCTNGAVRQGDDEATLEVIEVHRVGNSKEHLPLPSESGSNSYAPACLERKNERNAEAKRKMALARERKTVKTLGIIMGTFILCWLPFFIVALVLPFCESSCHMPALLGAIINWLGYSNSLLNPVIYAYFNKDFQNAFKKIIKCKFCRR
The experiment in a line: Displacement of the radioligand [3H]8-OH-DPAT from 5-hydroxytryptamine 1A receptor. A digest of the protocol:
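Rat whole brain minus brain stem and cerebellum, washed membranes in 50 mM Tris pH 8.0 with 120 mM NaCl, 4 mM CaCl2, 4 mM MgCl2, 10 μM pargyline. Nonspecific with 10 μM 5-HT. IC50 by semilog linear regression, Ki via Cheng–Prusoff; 3–7 experiments, triplicates.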

For a further experiment, the target named is D(2) dopamine receptor (Rattus norvegicus, UniProt P61169). The experiment in a line: Displacement of the radioligand [3H]spiperone from D2 receptor. A digest of the protocol: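 Rat striatal membranes in 50 mM potassium phosphate buffer, incubated with 0.5 nM [3H]spiperone (3 mg tissue) 10 min at 37 °C. Nonspecific binding defined with 10 μM 6,7-ADTN. IC50 converted to Ki by Cheng–Prusoff; 3–7 experiments, each concentration in triplicate.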
Sequence of D(2) dopamine receptor (P61169 whole entry): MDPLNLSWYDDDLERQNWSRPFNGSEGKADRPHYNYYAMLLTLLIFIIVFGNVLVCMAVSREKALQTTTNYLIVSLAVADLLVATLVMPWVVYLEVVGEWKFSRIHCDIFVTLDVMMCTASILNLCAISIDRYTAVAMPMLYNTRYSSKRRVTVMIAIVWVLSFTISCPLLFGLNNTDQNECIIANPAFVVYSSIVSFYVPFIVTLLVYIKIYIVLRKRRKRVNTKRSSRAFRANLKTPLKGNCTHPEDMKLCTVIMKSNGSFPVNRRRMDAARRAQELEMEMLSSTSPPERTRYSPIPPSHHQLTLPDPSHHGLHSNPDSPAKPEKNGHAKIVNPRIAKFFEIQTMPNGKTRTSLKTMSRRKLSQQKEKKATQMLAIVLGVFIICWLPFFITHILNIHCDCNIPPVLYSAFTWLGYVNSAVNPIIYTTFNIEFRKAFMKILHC

The species named for experiment [2] is Rattus norvegicus. The experiment in a line: The concentration yielding a half maximal decrease of the 5-HTP was determined in rat brain striatum. The format is functional. In outline:
(§1)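 Reserpine-pretreated (5 mg/kg sc, 18 h) male Sprague-Dawley rats, 200–300 g; compounds in saline given sc. DOPA and 5-HTP in limbic system, striatum and hemispheres measured by HPLC with electrochemical detection. Dose–response curves of 4–6 doses (n = 4) per area, fitted to variable-slope sigmoid on log data to give ED50.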

The species entered for experiment [3] is Rattus norvegicus. The experiment in a line: The concentration yielding a half maximal decrease of the DOPA was determined in rat brain striatum. The format is functional. A digest of the protocol:
as §1

The species entered for experiment [4] is Rattus norvegicus. The experiment in a line: The concentration yielding a half maximal decrease of the 5-HTP was determined in rat brain hemispheres. The format is functional. A digest of the protocol: as §1
Experiment [5] is filed under the species Rattus norvegicus. As to the kind of experiment: The concentration yielding a half maximal decrease of the 5-HTP was determined in rat limbic system. The format is functional. A digest of the protocol: as §1
For experiment [6], the species on record is Rattus norvegicus. The experiment in a line: The concentration yielding a half maximal decrease of the DOPA was determined in rat limbic system. The format is functional.
The species named for experiment [7] is Rattus norvegicus. As to the kind of experiment: Log concentration to inhibit 5-HTP accumulation was determined in rat brain hemispheres. The format is functional. A digest of the protocol: as §1
Experiment [8] is filed under the species Rattus norvegicus. As to the kind of experiment: Log concentration to inhibit 5-HTP accumulation was determined in rat limbic system. The format is functional. A digest of the protocol:
as §1

The species entered for experiment [9] is Rattus norvegicus. The experiment in a line: Log concentration to inhibit DOPA accumulation was determined in rat limbic system. The format is functional. A digest of the protocol: as §1
The species entered for experiment [10] is Rattus norvegicus. As to the kind of experiment: Log concentration to inhibit 5-HTP accumulation was determined in rat brain striatum. The format is functional. In outline: as §1
Experiment [11] concerns Rattus norvegicus. As to the kind of experiment: The concentration yielding a half maximal decrease of the DOPA was determined in rat brain hemispheres; inactive at 50 umol/kg. The format is functional, organism-based. A digest of the protocol:
as §1

Experiment [12] deals with Rattus norvegicus. As to the kind of experiment: Motor activity was measured by motility testing on injecting the compound subcutaneously into rats at the dose of 0.02 umol/kg (1a) and 3.5 umol/kg (1b).
The species named for experiment [13] is Rattus norvegicus. As to the kind of experiment: The concentration yielding a half maximal decrease of the 5-HTP was determined in rat brain striatum. The format is functional.
The subject of experiment [14] is Rattus norvegicus. As to the kind of experiment: The concentration yielding a half maximal decrease of the DOPA was determined in rat brain hemispheres; Inactive at 3.1 umol/kg. The format is functional, organism-based. A digest of the protocol:
as §1

In experiment [15] the test system is Rattus norvegicus. The experiment in a line: The concentration yielding a half maximal decrease of the DOPA was determined in rat brain striatum; Inactive at 3.1 umol/kg. The format is functional, organism-based.
The species named for experiment [16] is Rattus norvegicus. As to the kind of experiment: The concentration yielding a half maximal decrease of the 5-HTP was determined in rat brain hemispheres. The format is functional.
Experiment [17] is filed under the species Rattus norvegicus. As to the kind of experiment: The concentration yielding a half maximal decrease of the 5-HTP was determined in rat limbic system. The format is functional.
For experiment [18], the species on record is Rattus norvegicus. The experiment in a line: The concentration yielding a half maximal decrease of the DOPA was determined in rat limbic system. The format is functional.
The subject of experiment [19] is Rattus norvegicus. The experiment in a line: Motor activity was measured by motility testing on injecting the compound subcutaneously into rats at the dose of 12.5 umol/kg. The format is functional. A digest of the protocol:
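Rats given reserpine 5 mg/kg sc 18 h beforehand, then test compound sc in neck (n = 4). Placed singly in photocell motility meters straight after dosing; counts recorded for 30 min, gross behaviour observed throughout. Value as counts/30 min with SEM.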

In experiment [20] the test system is Rattus norvegicus. The experiment in a line: The concentration yielding a half maximal decrease of the DOPA was determined in rat brain hemispheres; Partial response at 50 umol/kg. The format is functional, organism-based. In outline: as §1
The species entered for experiment [21] is Rattus norvegicus. The experiment in a line: Log concentration to inhibit DOPA accumulation was determined in rat brain striatum. The format is functional. A digest of the protocol:
as §1

The species named for experiment [22] is Rattus norvegicus. The experiment in a line: The concentration yielding a half maximal decrease of the DOPA was determined in rat brain striatum. The format is functional.
Experiment [23] concerns Rattus norvegicus. The experiment in a line: The concentration yielding a half maximal decrease of the DOPA was determined in rat limbic system; Partial response at 50 umol/kg. The format is functional, organism-based.
The subject of experiment [24] is Rattus norvegicus. The experiment in a line: The concentration yielding a half maximal decrease of the 5-HTP was determined in rat limbic system; inactive at 50 umol/kg. The format is functional, organism-based. In outline: as §1
Experiment [25] concerns Rattus norvegicus. The experiment in a line: The concentration yielding a half maximal decrease of the DOPA was determined in rat brain striatum; Partial response at 50 umol/kg. The format is functional, organism-based.
Experiment [26] relates to Rattus norvegicus. As to the kind of experiment: The concentration yielding a half maximal decrease of the 5-HTP was determined in rat brain hemispheres; Partial response at 50 umol/kg. The format is functional, organism-based. In outline: as §1
Experiment [27] concerns Rattus norvegicus. As to the kind of experiment: The concentration yielding a half maximal decrease of the 5-HTP was determined in rat brain striatum; inactive at 50 umol/kg. The format is functional, organism-based. A digest of the protocol:
as §1

In experiment [28] the test system is Rattus norvegicus. As to the kind of experiment: The concentration yielding a half maximal decrease of the DOPA was determined in rat limbic system; inactive at 50 umol/kg. The format is functional, organism-based.
The subject of experiment [29] is Rattus norvegicus. The experiment in a line: The concentration yielding a half maximal decrease of the DOPA was determined in rat brain striatum; Partial response 50 umol/kg. The format is functional, organism-based.
Experiment [30] has as its system Rattus norvegicus. The experiment in a line: The concentration yielding a half maximal decrease of the 5-HTP was determined in rat brain hemispheres; inactive at 50 umol/kg. The format is functional, organism-based. In outline:
as §1

In experiment [31] the test system is Rattus norvegicus. As to the kind of experiment: The concentration yielding a half maximal decrease of the DOPA was determined in rat limbic system; Partial response 50 umol/kg. The format is functional, organism-based.

Calls of active or inactive are those of the source. No cut-off for these calls is given here.

As a reminder, the Ki is a dissociation constant, usually derived from enzyme kinetics or from competition with a known ligand. A word on the ED50: it is the dose that gives a 50% effect, or the effect in half of the subjects. As for `CCCN(CCC)C1CCc2cc3c(C=O)c[nH]c3cc2C1` (stereo unspecified), the Ki in [1] turned out to be 4720 nM; at D(2) dopamine receptor, 700 nM. In addition, the ED50 is 18 µmol/kg in the experiment filed under Rattus norvegicus [2]; 16.7 µmol/kg in the experiment listed under Rattus norvegicus [3]; 14 µmol/kg in the experiment filed under Rattus norvegicus [4]; 13 µmol/kg in the experiment listed under Rattus norvegicus [5]; 27.8 µmol/kg in the experiment listed under Rattus norvegicus [6]. In addition, the pED50 is given as 4.87 in the experiment listed under Rattus norvegicus [7], 4.88 in the experiment filed under Rattus norvegicus [8], 4.78 in the experiment listed under Rattus norvegicus [9] and 4.74 in the experiment filed under Rattus norvegicus [10]. Moreover, the ED50 result in the experiment on Rattus norvegicus [11] was “inactive”. In the experiment on Rattus norvegicus [12], this molecule had a Counts/30 min of 172.

For the molecule `CCCN(CCC)[C@@H]1CCc2ccc3[nH]cc(C#N)c3c2C1`, the Ki in experiment [1] turned out to be 2.7 nM; at D(2) dopamine receptor it was 419 nM. Also, the ED50 in the experiment listed under Rattus norvegicus [13] came to 0.036 µmol/kg; in the experiment listed under Rattus norvegicus [16], 0.14 µmol/kg; in the experiment filed under Rattus norvegicus [17], 0.092 µmol/kg; in the experiment filed under Rattus norvegicus [18], 1.65 µmol/kg. In addition, the ED50 entry with Rattus norvegicus [14] and in the experiment on Rattus norvegicus [15] was “inactive” in each case. In addition, the pED50 in the experiment filed under Rattus norvegicus [7] turned out to be 6.85; in the experiment filed under Rattus norvegicus [8], 7.03; in the experiment filed under Rattus norvegicus [9], 5.78; in the experiment listed under Rattus norvegicus [10], 7.44.

`CCCN(CCC)C1CCc2ccc3[nH]ccc3c2C1` (stereo unspecified): the Activity in the experiment with Rattus norvegicus [19] turned out to be 177 Counts 30min-1.

With `CCCN(CCC)[C@@H]1CCc2ccc3[nH]ccc3c2C1`, the Activity with Rattus norvegicus [19] is listed as 82 Counts 30min-1.

Regarding `CCCN(CCC)C1CCc2ccc3[nH]cc(Cl)c3c2C1` (stereo unspecified), the Ki turned out to be 12.6 nM in experiment [1] and 317 nM at D(2) dopamine receptor. The ED50 was 1.7 µmol/kg in the experiment listed under Rattus norvegicus [13]; “Weak activity” with Rattus norvegicus [20]; 1.4 µmol/kg in the experiment listed under Rattus norvegicus [16]; 1.4 µmol/kg in the experiment filed under Rattus norvegicus [17]; 3.7 µmol/kg in the experiment filed under Rattus norvegicus [18]; 3.4 µmol/kg in the experiment filed under Rattus norvegicus [22]. For the same molecule, the pED50 is 5.85 in the experiment filed under Rattus norvegicus [7]; 5.86 in the experiment filed under Rattus norvegicus [8]; 5.47 in the experiment listed under Rattus norvegicus [21]; 5.43 in the experiment filed under Rattus norvegicus [9]; 5.78 in the experiment filed under Rattus norvegicus [10].

For `CCCN(CCC)C1CCc2ccc3cc[nH]c3c2C1` (stereo unspecified), the Ki turned out to be 220 nM in [1] and 145 nM at D(2) dopamine receptor. In the experiment on Rattus norvegicus [19], this molecule returned an Activity of 119 Counts 30min-1. Besides, the median effective dose (ED50) result in the experiment on Rattus norvegicus [23], in the experiment on Rattus norvegicus [25] and in the experiment on Rattus norvegicus [26] was “Weak activity” in each case. Moreover, the ED50 entry in the experiment with Rattus norvegicus [24], in the experiment with Rattus norvegicus [27] and in the experiment on Rattus norvegicus [11] was “inactive” each time.

As for `CCCN(CCC)C1CCc2ccc3[nH]cc(CC(F)(F)F)c3c2C1` (stereo unspecified), the inhibitory constant (Ki) in experiment [1] worked out at 182 nM; on D(2) dopamine receptor, 796 nM. This molecule yielded an Activity in the experiment with Rattus norvegicus [19] of 10 Counts 30min-1. The ED50 entry with Rattus norvegicus [28], in the experiment with Rattus norvegicus [24], in the experiment with Rattus norvegicus [30], in the experiment on Rattus norvegicus [27] and in the experiment with Rattus norvegicus [11] was “inactive” throughout. Also, the ED50 result in the experiment with Rattus norvegicus [29] was “Weak activity”.

Take `CCCN(CCC)C1CCc2ccc3c(c2C1)N(C=O)CC3` (stereo unspecified): the Ki was 550 nM in [1] and over 16000 nM on D(2) dopamine receptor. The ED50 entry with Rattus norvegicus [31] and in the experiment on Rattus norvegicus [29] was “Weak activity” in each case. Besides, the ED50 entry in the experiment on Rattus norvegicus [24], in the experiment with Rattus norvegicus [30], in the experiment on Rattus norvegicus [27] and in the experiment on Rattus norvegicus [11] was “inactive” in each case.
